Measured values reported in ChEMBL document CHEMBL5543163, “Druglike, 18F-labeled PET Tracers Targeting Fibroblast Activation Protein” (J Med Chem, 2024).

How the values were obtained:
[1] = target: Dipeptidyl peptidase 2 (Homo sapiens, UniProt Q9UHL4); experiment: Inhibition of DPP2 (unknown origin) using Lys-Ala-pNA as substrate preincubated for 15 mins followed by substrate addition and measured after 15 mins
[2] = Octanol/water partition coefficient, logD of compound at 74 kBq incubated for 2 mins by gamma counter method; format: physicochemical
Outline: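 Octanol and PBS phases were mixed and vortexed for 2 min, then centrifuged at 3,000 rpm for 10 min. Aliquots of 0.5 mL from each phase were γ-counted and corrected for mass and density. LogD was taken as log10 of the octanol/PBS radioactivity ratio.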

[3] = Stability in PBS assessed as compound remaining at 185 kBq measured upto 60 mins by radio-HPLC analysis; format: physicochemical; settings: read-out: Stability
Outline: (§1)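 Radiotracer was incubated at 37 °C for up to 60 min in PBS (0.01 M, pH 7.4) or in mouse plasma. Samples were deproteinized with an equal volume of cold ACN and centrifuged. The supernatant was analyzed by radio-HPLC with 30 s fractions γ-counted to give the intact fraction. Triplicates.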

[4] = Stability in CD1 mouse plasma assessed as compound remaining at 185 kBq measured upto 60 mins by radio-HPLC analysis; format: ADME, cell-free; settings: read-out: Stability; outline: as §1
[5] = Stability in PBS assessed as drug degradation at 185 kBq measured upto 60 mins by radio-HPLC analysis; format: physicochemical; settings: buffer, 1 h; outline: as §1
[6] = Stability in CD1 mouse plasma assessed as drug degradation at 185 kBq measured upto 60 mins by radio-HPLC analysis; format: ADME, cell-free; settings: 1 h; outline: as §1
[7] = Stability in female nude mouse harboring null mutation of CD1 antigen complex assessed as drug degradation at 5.1 to 7.4 MBq, iv measured at 60 mins by radio-HPLC analysis; format: ADME, organism-based; settings: 1 h, dose 5.1-7.4 MBq
Outline: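 Female CD1 nude mice received 5.1–7.4 MBq i.v. EDTA blood collected at 15, 30 and 60 min p.i. (n=3 per time point) was centrifuged to plasma, deproteinized with cold ACN and centrifuged. The supernatant was analyzed by radio-HPLC with 30 s fractions γ-counted to give the percent intact tracer.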

[8] = Drug uptake in liver of female nude mouse harboring null mutation of CD1 antigen complex at 5.1 to 7.4 MBq, iv measured after 15 to 60 mins by gamma counter analysis; format: ADME, organism-based; settings: in vivo, dose lower 5.1 MBq, time lower 15 min, dose upper 7.4 MBq, time upper 60 min
Outline: (§2)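 Female CD1 nude mice, 6–8 weeks old (20–25 g), received the radiotracer through the lateral tail vein. At 15, 30 and 60 min p.i. (n = 3 per time point) blood was drawn by cardiac puncture and the animals were euthanized. Organs were excised, weighed and γ-counted. Uptake is expressed as %ID/g.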

[9] = Drug uptake in intestine of female nude mouse harboring null mutation of CD1 antigen complex at 5.1 to 7.4 MBq, iv measured after 15 to 60 mins by gamma counter analysis; format: ADME, organism-based; settings: in vivo, dose lower 5.1 MBq, time lower 15 min, dose upper 7.4 MBq, time upper 60 min; outline: as §2
[10] = Drug uptake in kidney of female nude mouse harboring null mutation of CD1 antigen complex assessed as increase in renal excretion at 5.1 to 7.4 MBq, iv measured after 15 to 60 mins by gamma counter analysis; format: ADME, organism-based; settings: in vivo, dose lower 5.1 MBq, time lower 15 min, dose upper 7.4 MBq, time upper 60 min; outline: as §2
[11] = Drug uptake in urinary bladder of female nude mouse harboring null mutation of CD1 antigen complex assessed as increase in renal excretion at 5.1 to 7.4 MBq, iv measured after 15 to 60 mins by gamma counter analysis; format: ADME, organism-based; settings: in vivo, dose lower 5.1 MBq, time lower 15 min, dose upper 7.4 MBq, time upper 60 min; outline: as §2
[12] = Drug uptake in tumor of female nude mouse harboring null mutation of CD1 antigen complex xenografted with human U-87 MG cells at 5 to 7.4 MBq, iv measured at 60 mins by PET/CT analysis; format: ADME, organism-based, Neoplasm; settings: in vivo, 1 h, dose 5-7.4 MBq
Outline: (§3)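 U-87MG xenografts (5×10^6 cells, subcutaneous flank) were grown in female CD1 nude mice to about 200 mm3. Dynamic whole-body PET over 60 min p.i. was followed by CT. Images were reconstructed with OSEM 3D and expressed as %ID/mL to give time-activity curves. For blocking, the FAP inhibitor (5 mg/kg) was given via the tail vein 30 min before the tracer; n=4.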

[13] = Drug uptake in tumor of female nude mouse harboring null mutation of CD1 antigen complex xenografted with human U-87 MG cells at 5 to 7.4 MBq, iv pretreated with (S)-N-(2-(2-cyano-4,4-difluoropyrrolidin-1-yl)-2-oxoethyl)quinoline-4-carboxamide for 30 mins followed by radioligand addition and measured measured after 60 mins by PET/CT analysis; format: ADME, organism-based, Neoplasm; settings: in vivo, 1 h, dose 5-7.4 MBq; outline: as §3
[14] = Drug uptake in skull of female nude mouse harboring null mutation of CD1 antigen complex xenografted with human U-87 MG cells at 5 to 7.4 MBq, iv measured after 60 mins by gamma counter analysis; format: ADME, organism-based; settings: in vivo, 1 h, dose 5-7.4 MBq
[15] = Ratio of drug level in tumor to muscle of female nude mouse harboring null mutation of CD1 antigen complex xenografted with human U-87 MG cells at 5 to 7.4 MBq, iv measured at 60 mins postinjection by gamma counter analysis; format: ADME, organism-based; settings: in vivo, 1 h, dose 5-7.4 MBq
Outline: (§4)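 Subcutaneous U-87MG xenografts (5×10^6 cells in DPBS, hind flank) were grown in female CD1 nude mice to about 200 mm3. After tail-vein radiotracer injection and a 60 min dynamic PET scan, tissues were harvested at 60 min p.i. and γ-counted (%ID/g). Tumor-to-tissue ratios are means ± SD of individual ratios, n=4 per tracer.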

[16] = Ratio of drug level in tumor to blood of female nude mouse harboring null mutation of CD1 antigen complex xenografted with human U-87 MG cells at 5 to 7.4 MBq, iv measured at 60 mins postinjection by gamma counter analysis; format: ADME, organism-based; settings: tumour, 1 h, dose 5-7.4 MBq; outline: as §4
[17] = Ratio of drug level in tumor to small intestine of female nude mouse harboring null mutation of CD1 antigen complex xenografted with human U-87 MG cells at 5 to 7.4 MBq, iv measured at 60 mins postinjection by gamma counter analysis; format: ADME, organism-based; settings: in vivo, 1 h, dose 5-7.4 MBq; outline: as §4
[18] = Ratio of drug level in tumor to liver of female nude mouse harboring null mutation of CD1 antigen complex xenografted with human U-87 MG cells at 5 to 7.4 MBq, iv measured at 60 mins postinjection by gamma counter analysis; format: ADME, organism-based; settings: in vivo, 1 h, dose 5-7.4 MBq; outline: as §4
[19] = Drug uptake in tumor of female nude mouse harboring null mutation of CD1 antigen complex xenografted with human U-87 MG cells with increased FAP positive tumor area at 5 to 7.4 MBq, iv measured after 60 mins by immunohistochemistry analysis; format: ADME, organism-based, Neoplasm; settings: in vivo, 1 h, dose 5-7.4 MBq
[20] = Drug uptake in tumor of female nude mouse harboring null mutation of CD1 antigen complex xenografted with human HT-29 cells with decreased FAP positive tumor area at 5 to 7.4 MBq, iv measured after 60 mins by immunohistochemistry analysis; format: ADME, organism-based, Neoplasm; settings: in vivo, 1 h, dose 5-7.4 MBq
[21] = Drug uptake in bone structures of female nude mouse harboring null mutation of CD1 antigen complex xenografted with human U-87 MG cells at 5 to 7.4 MBq, iv measured after 60 mins by gamma counter analysis; format: ADME, organism-based, Bone element; settings: in vivo, 1 h, dose 5-7.4 MBq
[22] = target: T1, Prolyl endopeptidase FAP (Homo sapiens, UniProt Q12884); experiment: Inhibition of FAP (unknown origin) using Z-Gly-Pro-7-amino-4-methylcoumarine as fluorogenic substrate preincubated for 15 mins followed by substrate addition and measured after 15 mins
T1 sequence (Q12884 whole entry): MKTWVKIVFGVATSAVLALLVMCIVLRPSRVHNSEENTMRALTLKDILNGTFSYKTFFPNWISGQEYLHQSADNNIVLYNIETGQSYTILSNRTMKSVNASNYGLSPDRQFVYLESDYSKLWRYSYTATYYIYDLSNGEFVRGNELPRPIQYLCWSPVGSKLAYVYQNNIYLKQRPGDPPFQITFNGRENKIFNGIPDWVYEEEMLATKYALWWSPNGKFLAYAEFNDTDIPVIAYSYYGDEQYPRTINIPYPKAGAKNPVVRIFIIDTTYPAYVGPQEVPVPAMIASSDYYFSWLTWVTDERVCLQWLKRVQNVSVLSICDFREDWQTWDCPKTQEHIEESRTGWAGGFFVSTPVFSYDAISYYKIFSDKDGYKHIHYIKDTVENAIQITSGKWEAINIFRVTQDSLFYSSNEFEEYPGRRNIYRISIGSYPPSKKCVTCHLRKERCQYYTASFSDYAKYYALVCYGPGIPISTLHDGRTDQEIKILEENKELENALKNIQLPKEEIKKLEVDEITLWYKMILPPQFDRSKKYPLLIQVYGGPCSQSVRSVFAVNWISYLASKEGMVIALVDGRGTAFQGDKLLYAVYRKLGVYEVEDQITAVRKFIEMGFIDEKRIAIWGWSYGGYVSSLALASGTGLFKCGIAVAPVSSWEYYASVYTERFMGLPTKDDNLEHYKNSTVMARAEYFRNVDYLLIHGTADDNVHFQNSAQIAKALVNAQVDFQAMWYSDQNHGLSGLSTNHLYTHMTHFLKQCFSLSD

[23] = target: Dipeptidyl peptidase 4 (Homo sapiens, UniProt P27487); experiment: Inhibition of DPP4 (unknown origin) using Ala-Pro-paranitroanilide as chromogenic substrate preincubated for 15 mins followed by substrate addition and measured after 15 mins
[24] = target: Dipeptidyl peptidase 8 (Homo sapiens, UniProt Q6V1X1); experiment: Inhibition of DPP8 (unknown origin) using Ala-Pro-paranitroanilide as chromogenic substrate preincubated for 15 mins followed by substrate addition and measured after 15 mins
[25] = target: Dipeptidyl peptidase 9 (Homo sapiens, UniProt Q86TI2); experiment: Inhibition of DPP9 (unknown origin) using Ala-Pro-paranitroanilide as chromogenic substrate preincubated for 15 mins followed by substrate addition and measured after 15 mins
[26] = target: T2, Prolyl endopeptidase (Homo sapiens, UniProt P48147); experiment: Inhibition of PREP (unknown origin) using N-succinyl-Gly-Pro-AMC as substrate preincubated for 15 mins followed by substrate addition and measured after 15 mins
T2 sequence (P48147 whole entry): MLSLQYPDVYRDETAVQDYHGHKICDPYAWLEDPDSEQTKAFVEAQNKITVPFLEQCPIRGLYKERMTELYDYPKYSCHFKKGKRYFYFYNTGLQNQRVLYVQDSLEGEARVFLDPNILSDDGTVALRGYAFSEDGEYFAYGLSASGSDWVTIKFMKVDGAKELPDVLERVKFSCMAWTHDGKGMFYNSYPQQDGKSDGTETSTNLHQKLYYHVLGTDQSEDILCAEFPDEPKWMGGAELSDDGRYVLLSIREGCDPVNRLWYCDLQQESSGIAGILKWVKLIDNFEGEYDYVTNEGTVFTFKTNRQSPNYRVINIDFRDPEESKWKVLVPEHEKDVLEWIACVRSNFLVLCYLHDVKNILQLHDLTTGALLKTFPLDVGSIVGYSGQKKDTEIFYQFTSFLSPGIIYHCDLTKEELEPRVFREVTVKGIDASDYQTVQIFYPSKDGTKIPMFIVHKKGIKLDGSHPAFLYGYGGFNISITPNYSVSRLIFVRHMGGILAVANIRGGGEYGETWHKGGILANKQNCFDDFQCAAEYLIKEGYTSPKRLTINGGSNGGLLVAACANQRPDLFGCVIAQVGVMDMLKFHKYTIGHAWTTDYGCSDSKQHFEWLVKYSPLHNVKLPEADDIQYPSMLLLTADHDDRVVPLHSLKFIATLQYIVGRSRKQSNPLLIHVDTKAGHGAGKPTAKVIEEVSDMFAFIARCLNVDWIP

Chain of Dipeptidyl peptidase 8 (Q6V1X1 whole entry): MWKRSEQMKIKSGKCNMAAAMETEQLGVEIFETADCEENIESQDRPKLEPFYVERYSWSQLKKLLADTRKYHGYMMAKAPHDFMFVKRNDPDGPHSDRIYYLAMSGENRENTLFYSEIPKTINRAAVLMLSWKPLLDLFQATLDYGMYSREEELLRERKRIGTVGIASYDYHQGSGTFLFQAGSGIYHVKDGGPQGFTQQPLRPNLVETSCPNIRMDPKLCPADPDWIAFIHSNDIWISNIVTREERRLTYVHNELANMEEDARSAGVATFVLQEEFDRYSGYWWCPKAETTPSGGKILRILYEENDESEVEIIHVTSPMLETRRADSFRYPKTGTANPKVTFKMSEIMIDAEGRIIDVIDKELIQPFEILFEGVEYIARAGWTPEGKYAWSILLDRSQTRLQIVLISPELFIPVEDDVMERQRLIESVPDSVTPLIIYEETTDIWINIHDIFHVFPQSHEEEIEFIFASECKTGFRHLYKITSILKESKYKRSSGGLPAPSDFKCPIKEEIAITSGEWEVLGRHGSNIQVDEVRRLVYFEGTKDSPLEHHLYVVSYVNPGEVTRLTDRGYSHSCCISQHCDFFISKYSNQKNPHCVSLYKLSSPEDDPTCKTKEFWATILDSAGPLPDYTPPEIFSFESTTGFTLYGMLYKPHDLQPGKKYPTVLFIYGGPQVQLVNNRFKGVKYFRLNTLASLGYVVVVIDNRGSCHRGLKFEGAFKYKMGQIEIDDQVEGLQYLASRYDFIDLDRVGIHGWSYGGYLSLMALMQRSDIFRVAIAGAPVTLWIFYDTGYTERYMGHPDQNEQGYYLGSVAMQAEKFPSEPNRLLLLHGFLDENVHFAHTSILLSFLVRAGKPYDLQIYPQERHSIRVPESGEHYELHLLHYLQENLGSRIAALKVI
Chain of Dipeptidyl peptidase 9 (Q86TI2 whole entry): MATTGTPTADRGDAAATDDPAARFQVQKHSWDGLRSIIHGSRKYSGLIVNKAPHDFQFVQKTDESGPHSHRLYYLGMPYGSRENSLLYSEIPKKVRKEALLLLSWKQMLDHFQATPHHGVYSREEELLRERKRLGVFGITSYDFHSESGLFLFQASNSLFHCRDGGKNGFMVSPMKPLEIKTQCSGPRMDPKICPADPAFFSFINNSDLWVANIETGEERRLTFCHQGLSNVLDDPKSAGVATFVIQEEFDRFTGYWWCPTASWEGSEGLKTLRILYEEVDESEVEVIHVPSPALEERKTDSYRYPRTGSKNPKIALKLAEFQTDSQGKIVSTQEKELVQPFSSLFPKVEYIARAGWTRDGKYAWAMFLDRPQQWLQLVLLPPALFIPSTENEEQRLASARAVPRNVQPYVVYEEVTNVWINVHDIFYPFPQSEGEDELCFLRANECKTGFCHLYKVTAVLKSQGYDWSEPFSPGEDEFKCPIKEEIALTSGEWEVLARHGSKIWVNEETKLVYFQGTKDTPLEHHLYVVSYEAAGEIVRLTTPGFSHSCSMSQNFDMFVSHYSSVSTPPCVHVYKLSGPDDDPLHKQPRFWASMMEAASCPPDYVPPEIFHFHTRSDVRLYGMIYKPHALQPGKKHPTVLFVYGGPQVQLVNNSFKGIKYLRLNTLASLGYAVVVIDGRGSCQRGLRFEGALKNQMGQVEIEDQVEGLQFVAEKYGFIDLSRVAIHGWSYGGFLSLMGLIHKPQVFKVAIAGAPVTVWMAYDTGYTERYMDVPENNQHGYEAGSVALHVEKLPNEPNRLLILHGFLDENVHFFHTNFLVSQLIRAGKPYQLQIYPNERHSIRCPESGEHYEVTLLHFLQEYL
Chain of Dipeptidyl peptidase 4 (P27487 whole entry): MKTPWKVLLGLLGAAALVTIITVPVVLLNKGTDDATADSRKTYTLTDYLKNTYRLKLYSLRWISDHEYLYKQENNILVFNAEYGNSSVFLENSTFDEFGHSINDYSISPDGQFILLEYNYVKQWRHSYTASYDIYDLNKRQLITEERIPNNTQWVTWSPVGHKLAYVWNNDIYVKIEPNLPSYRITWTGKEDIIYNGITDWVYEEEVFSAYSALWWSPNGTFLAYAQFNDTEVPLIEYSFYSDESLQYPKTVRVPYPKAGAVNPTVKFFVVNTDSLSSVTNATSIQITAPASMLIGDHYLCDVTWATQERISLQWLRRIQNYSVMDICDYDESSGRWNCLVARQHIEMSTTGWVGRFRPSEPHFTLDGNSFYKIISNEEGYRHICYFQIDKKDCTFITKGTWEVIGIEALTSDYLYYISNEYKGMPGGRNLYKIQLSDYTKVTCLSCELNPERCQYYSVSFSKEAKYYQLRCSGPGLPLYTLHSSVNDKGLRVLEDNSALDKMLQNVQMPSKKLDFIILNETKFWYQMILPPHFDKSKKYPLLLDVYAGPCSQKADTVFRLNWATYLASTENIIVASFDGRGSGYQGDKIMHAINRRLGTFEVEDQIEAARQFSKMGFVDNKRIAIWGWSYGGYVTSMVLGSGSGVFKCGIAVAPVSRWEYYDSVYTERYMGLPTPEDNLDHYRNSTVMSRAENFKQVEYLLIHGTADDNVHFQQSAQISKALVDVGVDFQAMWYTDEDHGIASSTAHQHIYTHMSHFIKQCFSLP

C[N+](C)(CF)CCCOc1ccc2nccc(C(=O)NCC(=O)N3CC(F)(F)C[C@H]3C#N)c2c1
IC50 [1]: > 10 µM

N#C[C@@H]1CC(F)(F)CN1C(=O)CNC(=O)c1ccnc2ccc(OCC(O)C[18F])cc12 (some centres not stated)
logD at 2 min [2]: 0.18
remaining at 1 h, 185 kBq [3]: > 70%
remaining at 1 h, 185 kBq [4]: > 70%
Stability [5]: Stable
Stability [6]: Stable
Stability [7]: Unstable
Drug uptake [8]: Active
Drug uptake [9]: Active
Drug uptake [10]: Active
Drug uptake [11]: Active
Drug uptake [12]: < 3 %ID/ml
Drug uptake [13]: Not Active
Drug uptake [14]: Active
Ratio [15]: 3.6
Ratio [16]: 6.58
Ratio [17]: 0.16
Ratio [18]: 2.37
Drug uptake [19]: Active
Drug uptake [20]: Not Active
Drug uptake [21]: Active

CC1(C)O[C@@H](CF)[C@H](COc2ccc3nccc(C(=O)NCC(=O)N4CC(F)(F)C[C@H]4C#N)c3c2)O1
IC50 [22]: 0.00046 µM
IC50 [23]: > 10 µM
IC50 [24]: > 10 µM
IC50 [25]: > 10 µM
IC50 [1]: > 10 µM
IC50 [26]: > 10 µM
